Source: ChEMBL document CHEMBL1127418, “Novel antiproliferative agents derived from lavendustin A” (J Med Chem, 1994)
One block for each compound: values may come before it.

Tests used:
HaCaT = assay: Inhibitory activity of HaCaT keratinocyte cell line; type: functional, cell-based; details: Homo sapiens
How it was run: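 HaCaT keratinocytes kept in DMEM with 5% FCS, trypsinized and seeded at 4000 cells/0.2 mL/well. After 24 h, medium was replaced with fresh medium holding graded compound concentrations. Proliferation was read after 3–4 days by sulforhodamine B colorimetry. IC50 values are the average of at least two independent measurements.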

[1] = biological target: Epidermal growth factor receptor (Homo sapiens, UniProt P00533); assay: Inhibition of EGF-R Tyrosine kinase (TK)
B16 = assay: Inhibition of B16F1 cell proliferation; details: Mus musculus
A-431 = assay: Inhibition of A431 cell proliferation; details: Homo sapiens
MDA-MB-468 = assay: Inhibition of MDA-MB-468 cell proliferation; type: functional, cell-based; details: Homo sapiens
MDA-MB-231 = assay: cells; details: Homo sapiens
KB = assay: Inhibition of KB cell proliferation; details: Homo sapiens
SCL-1 = assay: Inhibition of SCL-1 cell proliferation; details: Homo sapiens
SK-BR-3 = assay: Inhibition of SK-BR-3 cell proliferation; type: functional, cell-based; details: Homo sapiens
How it was run: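 Tumour cells grown at 37 °C without antibiotics. Harvested at exponential growth (suspension lines) or 60–90% confluence (adherent lines, trypsinized), then seeded at 1000–5000 cells/well. Cultured 3–4 days with graded compound concentrations. Proliferation read by sulforhodamine B for adherent cells or MTT for suspension cells. IC50 derived from the concentration series.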

P388 = assay: Inhibition of P388 cell proliferation; details: Mus musculus
LoVo = assay: Inhibition of LOVO cell proliferation; type: functional, cell-based; details: Homo sapiens
L1210 [2] = assay: (§1) Inhibition of L1210 cell proliferation; details: Mus musculus
K562 = assay: Inhibition of K562 cell proliferation; details: Homo sapiens
HeLa = assay: Inhibition of HeLa cell proliferation; details: Homo sapiens
U-937 = assay: Inhibition of U937 cell proliferation; type: functional, cell-based; details: Homo sapiens
MCF7 = assay: Inhibition of MCF-7 cell proliferation; details: Homo sapiens
L1210 [3] = assay: as §1; type: functional, cell-based; details: Mus musculus

Epidermal growth factor receptor, sequence (P00533 whole entry): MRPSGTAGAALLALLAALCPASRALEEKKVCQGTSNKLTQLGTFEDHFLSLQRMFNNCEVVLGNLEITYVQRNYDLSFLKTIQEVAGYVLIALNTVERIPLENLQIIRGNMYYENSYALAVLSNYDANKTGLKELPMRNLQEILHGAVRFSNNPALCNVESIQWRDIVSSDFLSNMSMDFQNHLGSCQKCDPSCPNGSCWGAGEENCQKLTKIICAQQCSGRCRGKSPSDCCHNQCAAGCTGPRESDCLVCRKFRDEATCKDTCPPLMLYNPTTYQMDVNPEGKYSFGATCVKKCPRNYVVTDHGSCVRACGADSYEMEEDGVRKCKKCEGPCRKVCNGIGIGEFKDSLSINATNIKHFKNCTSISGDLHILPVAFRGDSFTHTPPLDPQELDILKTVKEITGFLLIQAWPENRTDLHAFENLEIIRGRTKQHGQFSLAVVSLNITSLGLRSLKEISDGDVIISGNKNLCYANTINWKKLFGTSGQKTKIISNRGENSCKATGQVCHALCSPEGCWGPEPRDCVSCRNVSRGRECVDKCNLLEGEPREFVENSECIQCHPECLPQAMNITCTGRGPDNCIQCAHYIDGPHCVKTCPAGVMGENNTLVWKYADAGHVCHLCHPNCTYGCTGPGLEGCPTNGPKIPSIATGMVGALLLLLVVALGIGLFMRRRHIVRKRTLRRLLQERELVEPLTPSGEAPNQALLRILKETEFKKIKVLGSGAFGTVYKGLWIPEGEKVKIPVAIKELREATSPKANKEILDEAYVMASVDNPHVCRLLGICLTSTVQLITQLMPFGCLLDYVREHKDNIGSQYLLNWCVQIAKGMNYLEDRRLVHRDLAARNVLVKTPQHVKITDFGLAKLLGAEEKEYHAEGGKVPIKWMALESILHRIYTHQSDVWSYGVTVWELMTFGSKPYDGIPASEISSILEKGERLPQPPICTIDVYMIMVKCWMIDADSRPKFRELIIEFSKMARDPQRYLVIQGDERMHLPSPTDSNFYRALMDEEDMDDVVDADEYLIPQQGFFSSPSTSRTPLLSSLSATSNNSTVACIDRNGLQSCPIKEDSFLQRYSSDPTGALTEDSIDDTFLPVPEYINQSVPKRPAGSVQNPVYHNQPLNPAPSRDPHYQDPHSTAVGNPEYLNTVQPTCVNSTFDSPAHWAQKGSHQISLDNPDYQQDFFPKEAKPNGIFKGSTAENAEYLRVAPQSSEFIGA

IC50 [1]: 3.3 µM
SMILES: O=C(O)c1cc(CCc2cc(O)ccc2O)ccc1O
IC50 (HaCaT): > 100 µM

IC50 (B16): 0.269 µM
IC50 (A-431): 0.213 µM
IC50 (MDA-MB-468): 0.0465 µM
IC50 (MDA-MB-231): 0.427 µM
IC50 (KB): 0.192 µM
IC50 [1]: > 100 µM
IC50 (SK-BR-3): 0.031 µM
IC50 (P388): 0.338 µM
IC50 (LoVo): 0.185 µM
IC50 (L1210 [2]): 0.415 µM
IC50 (K562): 0.217 µM
IC50 (HeLa): 0.47 µM
IC50 (U-937): 0.32 µM
IC50 (MCF7): 0.019 µM
SMILES: COC(=O)c1cc(CCc2cc(OC)ccc2OC)ccc1O
IC50 (HaCaT): 0.04 µM
IC50 (SCL-1): 0.383 µM

SMILES: COC(=O)c1cc(/C=C/c2cc(OC)ccc2OC)ccc1O
IC50 (HaCaT): 5.6 µM

SMILES: COc1ccc(OC)c(CCc2ccc(O)c(C(=O)O)c2)c1
IC50 (HaCaT): 4.8 µM

IC50 [1]: 24.4 µM
SMILES: COC(=O)c1cc(NCc2cc(O)ccc2O)ccc1O
IC50 (HaCaT): 29 µM

SMILES: COC(=O)c1cc(CCc2cc(O)ccc2O)ccc1O
IC50 (HaCaT): 18 µM

SMILES: COC(=O)c1cc(COc2cc(OC)ccc2OC)ccc1O
IC50 (HaCaT): 14 µM

SMILES: COC(=O)c1cc(/C=C\c2cc(OC)ccc2OC)ccc1O
IC50 (HaCaT): 3.9 µM

SMILES: COC(=O)c1cc(NCc2cc(OC)ccc2OC)ccc1O
IC50 (HaCaT): 1.5 µM

IC50 [1]: > 100 µM
SMILES: COc1ccc(OC)c(CNc2ccc(O)c(C(=O)O)c2)c1
IC50 (HaCaT): 92 µM

SMILES: COC(=O)c1cc(CNc2cc(OC)ccc2OC)ccc1O
IC50 (HaCaT): 72 µM

SMILES: COc1cc2c(c(OC)c1OC)-c1ccc(OC)c(=O)cc1[C@@H](NC(C)=O)CC2 [COLCHICINE]
IC50 (A-431): 0.014 µM
IC50 (MDA-MB-468): 0.0069 µM
IC50 (MDA-MB-231): 0.0205 µM
IC50 (KB): 0.0056 µM
IC50 (SK-BR-3): 0.005 µM
IC50 (L1210 [3]): 0.0147 µM
IC50 (P388): 0.0095 µM
IC50 (LoVo): 0.006 µM
IC50 (K562): 0.0141 µM
IC50 (HeLa): 0.018 µM
IC50 (U-937): 0.0052 µM
IC50 (MCF7): 0.0153 µM

IC50 [1]: 4.1 µM
SMILES: O=C(O)c1cc(N(Cc2ccccc2O)Cc2cc(O)ccc2O)ccc1O [LAVENDUSTIN A]
IC50 (HaCaT): > 100 µM

SMILES: O=C(O)c1cc(NCc2cc(O)ccc2O)ccc1O [LAVENDUSTIN C]
IC50 (HaCaT): ≥ 100 µM
